This is an account of results in ChEMBL document CHEMBL1687886, “N-cyclic bay-substituted perylene G-quadruplex ligands have selective antiproliferative effects on cancer cells and induce telomere damage” (J Med Chem, 2011).

The subject of series [1] is BJ. The series is described as follows: Growth inhibition of human BJ cells expressing SV40 early region EHLT at 3 uM on day 8 after 24 hrs trypan blue assay. To be noted: read-out: GI. In kind it is functional. The method in brief: (§1)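 Cells seeded at 5 ×10^4 per dish; compounds freshly dissolved and added to the medium 24 h after plating, at 0.5 μM or 3 μM (3 μM only for one derivative). Cell number by Coulter counting and viability by trypan blue exclusion daily, day 1 to day 8. Growth inhibition of treated vs untreated cells calculated at days 2, 4, 6 and 8. Representative experiments in quintuplicate, SD shown.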

Series [2] has as its system Nucleic Acid. The series is described as follows: Binding affinity to human 21-TT G-quadruplex DNA structure assessed as second step association constant by electrospray ionization mass spectrometry. In kind it is nucleic-acid assay. The method in brief:
(§2)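 ESI-MS in 150 mM ammonium acetate; DNA 5 μM final (per duplex or quadruplex unit); ligand at drug/DNA ratios 0.5 to 4. Methanol (15%) added just before injection, after binding equilibrium. K1 and K2 for 1:1 and 2:1 complexes, and % bound DNA, taken from relative peak intensities assuming equal response factors. At least three repeats.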

In series [3] the test system is Nucleic Acid. The series can be described thus: Binding affinity to human DK66 duplex DNA structure assessed as bound DNA at 5:20 DNA to drug ratio by electrospray ionization mass spectrometry. In kind it is nucleic-acid assay. The method in brief: as §2
In series [4] the test system is BJ. The series is described as follows: Antiproliferative activity against human BJ cells expressing SV40 early region EHLT at 3 uM after 24 hrs by Coulter counter method. It counts as functional, cell-based. The note with it: TDE = time-dependent effect. The method in brief:
as §1

The subject of series [5] is Nucleic Acid. The series is described as follows: Binding affinity to human 21-TT G-quadruplex DNA structure assessed as first step association constant by electrospray ionization mass spectrometry. In kind it is nucleic-acid assay. The method in brief: as §2
Series [6] relates to Nucleic Acid. The series is described as follows: Stabilization of 21-mer human F21T G4-telomeric quadruplex assessed as change in melting temperature at 1 uM by FRET assay. It counts as nucleic-acid assay.
In series [7] the test system is Nucleic Acid. The series can be described thus: Binding affinity to human 21-TT G-quadruplex DNA structure at 1:1 DNA to calf thymus DNA ratio by competitive inhibition assay. In kind it is nucleic-acid assay. On the set-up: concentration or dose not given beside the values. The method in brief: (§3)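 ESI-MS competition: quadruplex DNA and ligand each 5 μM final, plus calf thymus DNA at duplex/quadruplex ratios 1 and 5 (by phosphate concentration), in ammonium acetate. Percentage bound quadruplex and normalized bound quadruplex (N%) measured by mass spectrometry. SD over at least three independent experiments.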

Series [8] concerns BJ. The series can be described thus: Induction of DNA damage response in human BJ cells expressing human TERT assessed as phosphorylation of gamma H2AX after 24 hrs by immunofluorescence. It counts as functional, cell-based. In outline: (§4)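 BJ-EHLT and BJ-hTERT fibroblasts exposed to a range of concentrations for 24 h. Fixed in 2% formaldehyde, permeabilized in 0.25% Triton X-100, immunostained for γ-H2AX and 53BP1. Percentage of positive cells scored. Three independent experiments, SD.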

The test system of series [9] is BJ. The series is described as follows: Antiproliferative activity against human BJ cells expressing TERT at 0.5 uM after 2 to 8 days by trypan blue assay. In kind it is cell-based. The method in brief:
as §1

For series [10], the system named is Nucleic Acid. The series can be described thus: Binding affinity to human 21-TT G-quadruplex DNA structure assessed as bound DNA at 5:5 DNA to drug ratio by electrospray ionization mass spectrometry. It counts as nucleic-acid assay. The method in brief:
as §2

Series [11] relates to BJ. The series can be described thus: Induction of DNA damage response in human BJ cells expressing SV40 early region EHLT assessed as phosphorylation of gamma H2AX at 3 uM after 24 hrs by immunofluorescence. It counts as functional, cell-based. The method in brief:
as §4

Series [12] concerns Nucleic Acid. The series can be described thus: Stabilization of human duplex DNA T-loop assessed as change in melting temperature at 1 uM by FRET assay. In kind it is nucleic-acid assay.
Series [13] deals with Nucleic Acid. The series can be described thus: Binding affinity to human DK66 duplex DNA structure assessed as first step association constant by electrospray ionization mass spectrometry. In kind it is nucleic-acid assay. In outline: as §2
Series [14] concerns Nucleic Acid. The series is described as follows: Binding affinity to human 21-TT G-quadruplex DNA structure at 1:5 DNA to calf thymus DNA ratio by competitive inhibition assay. It counts as nucleic-acid assay. On the set-up: concentration or dose not given beside the values. In outline:
as §3

The subject of series [15] is BJ. The series can be described thus: Induction of DNA damage response in human BJ cells expressing human TERT assessed as phosphorylation of […] after 24 hrs by immunofluorescence. It counts as functional, cell-based. The method in brief:
as §4

Series [16] relates to Nucleic Acid. The series can be described thus: Binding affinity to human 21-TT G-quadruplex DNA structure assessed as bound DNA at 5:10 DNA to drug ratio by electrospray ionization mass spectrometry. In kind it is nucleic-acid assay. In outline:
as §2

Activity calls are given as the source filed them. The calls are words filed in the database; no cut-off is given here.

A word on the ΔTm: it is the shift of the melting midpoint relative to a reference. On to `O=C1c2ccc3c4c(N5CCCCC5)cc5c6c(ccc(c7c(N8CCCCC8)cc(c2c37)C(=O)N1CCN1CCCCC1)c64)C(=O)N(CCN1CCCCC1)C5=O`, for which the inhibition of growth at 3 µM in the series with BJ [1] stood at 50%. Also, the values for the log Ks in the series with Nucleic Acid [2], with Nucleic Acid [5] and with Nucleic Acid [13] were 4.6, 4.8 and 3.8, respectively. Further, the Activity was 12% in the series on Nucleic Acid [3]; “tde” in the series on BJ [4]; 13% in the series with Nucleic Acid [7]; “Dose-dependent effect” in the series on BJ [8]; “Toxic” in the series with BJ [9]; 22% with Nucleic Acid [10]. Moreover, the values for the Activity in the series with Nucleic Acid [14], with BJ [15] and in the series on Nucleic Acid [16] were 9%, “Dose-dependent effect” and 33%, respectively. The ΔTm turned out to be 18.7 °C with Nucleic Acid [6] and 0.2 °C with Nucleic Acid [12]. In addition, the result in the series with BJ [11] was Active.
